Legend:
Type in all cases: cell-based
HEK293 [1] = experiment: Cytotoxicity against HEK293 cells assessed as cell viability at 10 uM after 24 hrs by resazurin conversion assay; details: human, hek293, 24 h
In short: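 HEK293 cells seeded 5 × 10^5 per well, grown overnight, then exposed to 10 μM compound in stripped DMEM for 24 h; vehicle 0.4% DMSO. Wells PBS-washed, then 10 μg/mL resazurin in PBS added for 4 h; conversion read by fluorescence (excitation 535 nm). Viability relative to vehicle; at least three experiments, four technical replicates each.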

[2] = (§1) Cytotoxicity against HEK293 cells assessed as cell viability at 3 uM after 18 hrs by luciferase assay relative to control; details: human, HEK293 cells; read-out: Activity
In short: (§2)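 HEK293 cells calcium-phosphate co-transfected with PPARγ expression plasmid, PPRE-luciferase reporter and pEGFP-N1; 6 h later reseeded at 4 × 10^5/well in DMEM with 5% charcoal-stripped serum and given 3 μM compound for 18 h; vehicle 0.1% DMSO. After lysis, EGFP fluorescence relative to vehicle gave viability; n = 3–4, four technical replicates.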

HEK293 [3] = experiment: as §1; details: human, hek293, 18 h, 3 µM; in short: as §2
[4] = biological target: T1, Peroxisome proliferator-activated receptor gamma (Homo sapiens) (UniProt P37231); experiment: Activation of human PPARgamma expressed in HEK293 cells assessed as maximum fold activation at 0.1 to 30 uM incubated for 18 hrs by luciferase reporter assay relative to control
T1 sequence (whole entry): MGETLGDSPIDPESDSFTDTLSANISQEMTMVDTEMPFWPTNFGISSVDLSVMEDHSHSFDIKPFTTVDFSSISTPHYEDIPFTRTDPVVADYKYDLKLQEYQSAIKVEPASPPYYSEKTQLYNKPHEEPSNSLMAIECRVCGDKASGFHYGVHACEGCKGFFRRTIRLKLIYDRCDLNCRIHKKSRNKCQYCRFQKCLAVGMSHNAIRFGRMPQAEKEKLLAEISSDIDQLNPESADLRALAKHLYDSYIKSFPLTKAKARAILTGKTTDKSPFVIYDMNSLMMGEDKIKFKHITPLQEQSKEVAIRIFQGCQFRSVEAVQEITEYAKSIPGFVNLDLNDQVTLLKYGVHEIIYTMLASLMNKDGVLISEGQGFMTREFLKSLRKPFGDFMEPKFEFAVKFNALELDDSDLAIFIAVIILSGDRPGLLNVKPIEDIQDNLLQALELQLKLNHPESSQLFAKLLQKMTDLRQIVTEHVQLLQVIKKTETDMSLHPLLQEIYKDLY

| SMILES | Activity (HEK293 [1]) | also measured |
| --- | --- | --- |
| CC[C@H](O)C#CC#C[C@@H](O)/C=C\CCCCCCCCO | Non-Toxic |  |
| CC[C@@H](O)C#CC#C/C=C/[C@@H](O)CCCCCCCCOC(C)=O | Non-Toxic |  |
| CCCCCCC/C=C\[C@H](O)C#CC#C[C@@H](O)CC [OPLOPANDIOL] | Non-Toxic |  |
| CCCCCCC(O)/C=C\[C@H](O)C#CC#C[C@@H](O)CC (some centres undefined) | Non-Toxic |  |
| C=C[C@H](O)C#CC#C[C@@H](O)/C=C\CCCCCCCCOC(C)=O | Non-Toxic |  |
| C=C[C@@H](O)C#CC#CC/C=C\CCCCCCC | Non-Toxic | viability at 18 h, 3 µM [2]: > 70% |
| C=C[C@@H](O)C#CC#C/C=C/[C@@H](O)CCCCCCCCO | Non-Toxic |  |
| C=C[C@H](O)C#CC#C[C@@H](O)/C=C\CCCCCCC | Non-Toxic | Activity (HEK293 [3]): Toxic |
| C=C[C@@H](O)C#CC#CC/C=C\CCCCCCCCO | Non-Toxic | viability at 18 h, 3 µM [2]: > 70% |
| C=C[C@@H](O)C#CC#C/C=C/[C@@H](O)CCCCCCC | Non-Toxic |  |
| CCCCCCC[C@H](O)/C=C/C#CC#C[C@H](O)CC | Non-Toxic |  |
| C=C[C@H](O)C#CC#C[C@@H](O)/C=C\CCCCCCCCO | Non-Toxic |  |
| C=C[C@@H](O)C#CC#C[C@@H](O)/C=C\CCCCCCC [FALCARINDIOL] |  | Emax [4]: 3.26 |
| C=C[C@@H](O)C#CC#C/C=C/[C@@H](O)CCCCCCCCOC(C)=O | Non-Toxic |  |
| CC[C@@H](O)C#CC#C/C=C/[C@@H](O)CCCCCCCCO | Non-Toxic |  |
| CC[C@H](O)C#CC#C[C@@H](O)/C=C\CCCCCCCCOC(C)=O [OPLOPANDIOL ACETATE] | Non-Toxic |  |
| CCCCCCC/C=C\[C@H](O)C#CC#C[C@@H](O)CCO | Non-Toxic |  |
| C=C[C@@H](O)C#CC#CC/C=C\CCCCCCCCOC(C)=O | Non-Toxic | viability at 18 h, 3 µM [2]: > 70% |
| OCCCCCCCC/C=C\[C@H](O)C#CC#C[C@@H](O)CCO | Non-Toxic |  |
| CC(=O)OCCCCCCCC/C=C\[C@H](O)C#CC#C[C@@H](O)CCO | Non-Toxic |  |
| C=C[C@@H](O)C#CC#CCC1OC1CCCCCCC (some centres undefined) | Non-Toxic | viability at 18 h, 3 µM [2]: > 70% |
| C=CCCCCC[C@@H]1O[C@@H]1CC#CC#CC(=O)CC | Non-Toxic |  |
| CCCCCCC[C@@H]1O[C@@H]1CC#CC#CC(=O)CC | Non-Toxic |  |
| C=C[C@H](O)C#CC#C[C@@H](O)/C=C\C(O)CCCCCC (some centres undefined) | Non-Toxic |  |
